According to PMC3082393 (Journal of medicinal chemistry, 2011):

Test system: H460 and T29Kt1 cells
Assay: Structure-activity statements from the cell viability assay
Design: species or system human
Details: based on IC50 values of Table 1

Row | SMILES | Antitumor activity (structure-activity statement in words)
1 | O=Cc1cn(CCCOc2ccc(Cl)cc2)c2ccccc12 [Compound 15] | retained its activity and selectivity
2 | CC(C)Cn1cc(C=O)c2ccccc21 [Compound 22] | complete or partial loss of activity
3 | OCc1cn(Cc2ccc(Cl)cc2)c2ccc(F)cc12 [Compound 51, 1-[(4-chlorophenyl)methyl]-5-fluoro-1H-indole-3-methanol] | best potency
4 | Cc1ccc(Cn2cc(CO)c3cc(F)ccc32)cc1 [Compound 55, 1-[(4-methylphenyl)methyl]-5-fluoro-1H-indole-3-methanol] | best potency
5 | OCCc1cn(Cc2ccc(Cl)cc2)c2ccccc12 [Compound 56, 2-[1-[(4-chlorophenyl)methyl]-1H-indole-3-]ethanol] | dramatic reduction or complete loss of activity
6 | OCCCc1cn(Cc2ccccc2)c2ccccc12 [Compound 57] | dramatic reduction or complete loss of activity
7 | CC(O)c1cn(Cc2ccc(Cl)cc2)c2ccccc12 (stereo not shown) [Compound 58, 1-[1-[(4-chlorophenyl)methyl]-1H-indole-3-] ethanol] | dramatic reduction or complete loss of activity
8 | COCc1cn(Cc2ccc(Cl)cc2)c2ccccc12 [Compound 59, 1-[(4-chlorophenyl)methyl]-1H-indole-3-methoxymethane] | dramatic loss of activity
9 | CC(=O)OCc1cn(Cc2ccc(Cl)cc2)c2ccccc12 [Compound 60, 1-[(4-chlorophenyl)methyl]-1H-indole-3-methyl acetate] | equipotent to compound 35
10 | O=C(O)c1cn(Cc2ccccc2)c2ccccc12 [Compound 62] | dramatic reduction or complete loss of activity
11 | O=C(O)c1cn(Cc2ccc(Cl)cc2)c2ccccc12 [Compound 63, 1-[(4-chlorophenyl)methyl]-1H-indole-3-carboxylic acid] | dramatic reduction or complete loss of activity
12 | Cc1cn(Cc2ccc(Cl)cc2)c2ccccc12 [Compound 66, 1-[(4-chlorophenyl)methyl]-1H-indole-3-methane] | dramatic reduction or complete loss of activity
13 | Clc1cccc(Cn2cc(Cc3cn(Cc4cccc(Cl)c4)c4ccccc34)c3ccccc32)c1 [Compound 68, bis[1-[(3-chlorophenyl)methyl]-1H-indole-3-]methane] | complete loss of antitumor activity
14 | Brc1cccc(Cn2cc(Cc3cn(Cc4cccc(Br)c4)c4ccccc34)c3ccccc32)c1 [Compound 69, bis[1-[(3-bromophenyl)methyl]-1H-indole-3-]methane] | complete loss of antitumor activity

Test system: T29 and T29Kt1 cells
Assay: Levels of compound 34 in cells after treatment
Assay type: cell-based
Details: 10 μM, all time points up to 5 h after treatment, normalized with protein amount
In short: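 T29 and T29Kt1 cells at 80–90% confluence were given 10 μM test compound and collected by trypsin at time points up to 5 h. After a PBS wash, cells were lysed (M-PER) and homogenised, and supernatant protein was measured by BCA. Supernatant was deproteinised with 2 volumes of acetonitrile, spun at 4°C and concentrated under nitrogen. Drug was quantified by C18 HPLC (acetonitrile/water gradient, 230 nm) against an indole-methanol internal standard, then normalised to protein.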

Row | SMILES | Level of compound in T29 cells relative to T29Kt1 cells
15 | OCc1cn(Cc2cccc(Cl)c2)c2ccccc12 [Compound 34, 1-[(3-chlorophenyl)methyl]-1H-indole-3-methanol] | twice

Test system: cancer cells that were highly susceptible to oncrasin-1
Assay: not given
Details: cancer cells highly susceptible to oncrasin-1; cited from earlier work

Row | SMILES | Antitumor activity
16 | OCc1c[nH]c2ccccc12 [indole-3-carbinol] | did not have observable antitumor activity

Test system: CDK9
Assay: not given
Details: ref Our previous study; cited from earlier work

Row | SMILES | Direct inhibitory effect on CDK9
17 | O=Cc1cn(Cc2ccc(Cl)cc2)c2ccccc12 [Oncrasin-1, 1-[(4-chlorophenyl)methyl]-1H-indole-3-carboxaldehyde] | moderate

Test system: phosphorylation of the CTD of RNA polymerase II
Assay: not given
Details: cited from earlier work

Row | SMILES | CTD phosphorylation in sensitive cancer cell lines
18 | O=Cc1cn(Cc2ccc(Cl)cc2)c2ccccc12 [Oncrasin-1, 1-[(4-chlorophenyl)methyl]-1H-indole-3-carboxaldehyde] | suppressed phosphorylation

Test system: CDK7
Assay: not given
Details: ref Our previous study; cited from earlier work

Row | SMILES | Direct inhibitory effect on CDK7
19 | O=Cc1cn(Cc2ccc(Cl)cc2)c2ccccc12 [Oncrasin-1, 1-[(4-chlorophenyl)methyl]-1H-indole-3-carboxaldehyde] | moderate
